Legend:
[1] = molecular target: T1, Falcipain 2 (Plasmodium falciparum, UniProt Q9N6S8); assay: Inhibition of falcipain activity; assay type: functional
T1 sequence (Q9N6S8 whole entry): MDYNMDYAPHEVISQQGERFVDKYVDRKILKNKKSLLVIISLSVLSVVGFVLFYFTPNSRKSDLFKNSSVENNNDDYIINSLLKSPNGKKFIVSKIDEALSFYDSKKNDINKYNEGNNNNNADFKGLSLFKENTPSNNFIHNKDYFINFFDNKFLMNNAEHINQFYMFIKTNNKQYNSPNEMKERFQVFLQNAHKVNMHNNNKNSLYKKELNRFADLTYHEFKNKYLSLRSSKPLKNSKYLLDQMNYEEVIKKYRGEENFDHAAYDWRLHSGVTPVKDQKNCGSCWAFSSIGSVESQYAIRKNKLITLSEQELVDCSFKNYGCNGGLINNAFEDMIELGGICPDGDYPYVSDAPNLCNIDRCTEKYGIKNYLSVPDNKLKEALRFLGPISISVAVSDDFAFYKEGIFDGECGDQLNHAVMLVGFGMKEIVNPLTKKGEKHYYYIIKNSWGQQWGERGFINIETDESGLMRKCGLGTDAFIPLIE
In short: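 Soluble parasite extract containing falcipain (30 nM) preincubated 30 min at room temperature with compound (100× DMSO stocks) and 10 mM DTT in 0.1 M sodium acetate, pH 5.5. Z-Phe-Arg-AMC then added to 50 μM final. Fluorescence (ex 380, em 460 nm) followed continuously for 30 min. Rates compared with DMSO controls. Multiple concentrations tested in duplicate or triplicate; IC50 extrapolated from % control activity curves.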

[2] = tested on: Hemozoin; assay: Inhibition of hemoglobin degradation as percentage of organisms with dark swollen food vacuoles; 10-50%; assay type: functional; set-up: scale not given: the % may be the effect or the level left; conditions: Plasmodium falciparum
[3] = tested on: Plasmodium falciparum; assay: Inhibition of parasitaemia in [3H]hypoxanthine incorporation assay; assay type: functional, organism-based
In short: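 Ring-stage P. falciparum Itg2 cultures (300 μL) given compound from 100× DMSO stocks for 24 h. [3H]hypoxanthine then added (0.0144 μg, 1.2 μCi per well) for a further 18 h. Cells harvested onto glass-fiber filters and counted by scintillation. Uptake compared with 1% DMSO controls; IC50 extrapolated from % control curves.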

[4] = tested on: Plasmodium falciparum; assay: Inhibition of parasitaemia in ring-form development assay; assay type: functional, organism-based
In short: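 Ring-stage Itg2 cultures (2 mL) incubated with compound from 100× DMSO stocks. Medium changed at 24 h with inhibitor maintained. At 48 h, new ring forms per 1000 erythrocytes counted on Giemsa-stained smears and compared with 1% DMSO controls.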

[5] = tested on: Hemozoin; assay: Inhibition of hemoglobin degradation as percentage of organisms with dark swollen food vacuoles; assay type: functional; set-up: scale not given: the % may be the effect or the level left; conditions: Plasmodium falciparum
[6] = tested on: MDCK; assay: Compound was tested for inhibition of MDCK cell metabolism using MTT assay method.; assay type: functional, cell-based; conditions: Canis lupus familiaris
In short: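 MDCK cells cultured overnight in phenol red-free RPMI with 1–100 μM compound (100× DMSO stocks); medium then replaced with MTT (1 mg/mL) for 2 h. Supernatant removed, ethanol added, absorbance read at 560 nm. Compared with cells given 1% DMSO overnight.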

[7] = tested on: Hemozoin; assay: Inhibition of hemoglobin degradation as percentage of organisms with dark swollen food vacuoles; 0-10%; assay type: functional; set-up: scale not given: the % may be the effect or the level left; conditions: Plasmodium falciparum
[8] = tested on: Hemozoin; assay: Inhibition of hemoglobin degradation as percentage of organisms with dark swollen food vacuoles; 50-90%; assay type: functional; set-up: scale not given: the % may be the effect or the level left; conditions: Plasmodium falciparum

| IC50 [1] [µM] | IC50 [3] [µM] | IC50 [4] [µM] | Compound | also measured |
| --- | --- | --- | --- | --- |
| 5 | 4 | 6 | O=S1(=O)C2=C(O)CC(c3ccc(Cl)cc3)CC2=Nc2ccc(F)cc21 (stereo not drawn) | Activity [2]: 50% |
| 4 | 8 | 4 | O=S1(=O)C2=C(O)CC(c3ccc(Cl)cc3)CC2=Nc2ccc(Cl)cc21 (stereo not drawn) | Activity [2]: 50% |
| 20 | – | – | COc1cccc(C2CC3=Nc4ccc(Cl)cc4SC3=C(O)C2)c1 (stereo not drawn) | – |
| 10 | – | – | OC1=C2Sc3cc(Cl)ccc3N=C2CC(c2ccccc2)C1 (stereo not drawn) | – |
| 30 | – | – | O=S1(=O)C2=C(O)CC(c3ccc(Cl)cc3Cl)CC2=Nc2ccc(Cl)cc21 (stereo not drawn) | – |
| 10 | – | – | COc1cccc(C2CC3=Nc4ccc(Cl)cc4SC3=C(O)C2)c1OC (stereo not drawn) | – |
| 10 | – | – | OC1=C2Sc3cc(Cl)ccc3N=C2CC(c2ccc(Cl)cc2Cl)C1 (stereo not drawn) | – |
| 20 | – | – | COc1cccc(C2CC3=Nc4ccc(F)cc4SC3=C(O)C2)c1 (stereo not drawn) | – |
| 60 | – | – | CC1(C)CC2=Nc3ccc(F)cc3SC2=C(O)C1 | – |
| 4 | 6 | 3 | OC1=C2Sc3cc(Cl)ccc3N=C2CC(c2ccc(Cl)cc2)C1 (stereo not drawn) | Activity [7]: < 10%; IC50 [6]: 10 µM |
| 10 | – | – | OC1=C2Sc3cc(F)ccc3N=C2CC(c2ccc(Cl)cc2Cl)C1 (stereo not drawn) | – |
| 4 | 5 | 5 | O=S1(=O)C2=C(O)CC(c3ccccc3)CC2=Nc2ccc(Cl)cc21 (stereo not drawn) | Activity [8]: 90% |
| 5 | 3 | 3 | COc1cccc(C2CC3=Nc4ccc(F)cc4S(=O)(=O)C3=C(O)C2)c1 (stereo not drawn) | Activity [8]: 90%; IC50 [6]: > 100 µM |

Continued, compound first:

| Compound | IC50 [1] [µM] | IC50 [3] [µM] | IC50 [4] [µM] | also measured |
| --- | --- | --- | --- | --- |
| COc1ccc(C2CC3=Nc4ccc(Cl)cc4SC3=C(O)C2)cc1 (stereo not drawn) | 10 | – | – | – |
| COc1cccc(C2CC3=Nc4ccc(F)cc4SC3=C(O)C2)c1OC (stereo not drawn) | 20 | – | – | – |
| COc1ccc(C2CC3=Nc4ccc(Cl)cc4SC3=C(O)C2)cc1OC (stereo not drawn) | 30 | – | – | – |
| CC1(C)CC2=Nc3ccc(Cl)cc3S(=O)(=O)C2=C(O)C1 | 5 | 60 | 20 | Activity [5]: > 90%; IC50 [6]: > 100 µM |
| COc1cccc(C2CC3=Nc4ccc(Cl)cc4S(=O)(=O)C3=C(O)C2)c1OC (stereo not drawn) | 4 | 2 | 2 | Activity [5]: > 90%; IC50 [6]: > 100 µM |
| CC1(C)CC2=Nc3ccc(F)cc3S(=O)(=O)C2=C(O)C1 | 5 | 100 | 30 | Activity [5]: > 90%; IC50 [6]: > 100 µM |
| COc1ccc(C2CC3=Nc4ccc(Cl)cc4S(=O)(=O)C3=C(O)C2)cc1 (stereo not drawn) | 30 | – | – | – |
| OC1=C2Sc3cc(F)ccc3N=C2CC(c2ccccc2)C1 (stereo not drawn) | 20 | – | – | – |
| COc1ccc(C2CC3=Nc4ccc(Cl)cc4S(=O)(=O)C3=C(O)C2)cc1OC (stereo not drawn) | 50 | – | – | – |
| COc1ccc(C2CC3=Nc4ccc(F)cc4S(=O)(=O)C3=C(O)C2)cc1OC (stereo not drawn) | 5 | 3 | 1 | Activity [2]: 50% |
| COc1ccc(C2CC3=Nc4ccc(F)cc4SC3=C(O)C2)cc1OC (stereo not drawn) | 20 | – | – | – |
| OC1=C2Sc3cc(Cl)ccc3N=C2CCC1 | 40 | – | – | – |
| OC1=C2Sc3cc(F)ccc3N=C2CC(c2ccc(Cl)cc2)C1 (stereo not drawn) | 5 | 4 | 3 | Activity [8]: 90%; IC50 [6]: > 100 µM |
| CC1(C)CC2=Nc3ccc(Cl)cc3SC2=C(O)C1 | 30 | – | – | – |
